A word on the Emax: it is the size of the effect at its maximum, as opposed to the concentration needed. By EC50 is commonly meant the concentration at which the effect is half-maximal.

Common to all, as to type: cell-based
The species named for test [1] is Homo sapiens. Description: Activation of HUVEC-derived soluble guanylate cyclase expressed in CHOK1 cells assessed as increase in cGMP production after 1 hr by HTRF assay relative to 1-{6-[5-chloro-2-({4-[trans-4-(trifluoromethyl)cyclohexyl]-benzyl}oxy)phenyl)pyridin-2-yl)-5-(trifluoromethyl)-1H-pyrazole-4-carboxylic acid. An outline of the steps: (§1)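 High-throughput assay in Chinese hamster ovary cells expressing sGC. cGMP was measured across a dose range. EC50 and Emax (maximal cGMP produced) were taken from the dose-response curve.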
For orientation: TR-FRET usually uses a lanthanide donor and a delayed reading to cut background.

The species entered for test [2] is Homo sapiens. Description: Activation of soluble guanylate cyclase in human GTM3 cells assessed as increase in cGMP production after 30 mins by fluorescence assay relative to 1-{6-[5-chloro-2-({4-[trans-4-(trifluoromethyl)cyclohexyl]-benzyl}oxy)phenyl)pyridin-2-yl)-5-(trifluoromethyl)-1H-pyrazole-4-carboxylic acid. An outline of the steps:
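Immortalized glaucomatous trabecular meshwork (GTM-3) cells expressing endogenous levels of sGC were used. cGMP was read across a dose range. EC50 and Emax were derived from the dose-response curve.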

Test [3] is described as follows: Activation of HUVEC-derived soluble guanylate cyclase expressed in CHOK1 cells assessed as increase in cGMP production after 1 hr by HTRF assay. Summed up:
as §1

`CCc1cc(OCC2=C(c3cccc(-n4ncc(C(=O)O)c4C(F)(F)F)n3)CCCC2C)ccc1C1CCN(C(=O)C2CC2)CC1` (single isomer, unassigned; (+)): the Emax in test [1] turned out to be 102%; in test [2], 85%.

For `Cc1cc(C2CCN(C(=O)C3CC3)CC2)ccc1OC1CCc2cccc(-c3cccc(-n4ncc(C(=O)O)c4C(F)(F)F)n3)c21` (single isomer, unassigned; (-)) [listing 1 of 2 here], the EC50 in test [3] came to 7 nM.

In the case of `Cc1cc(C2CCN(C(=O)C3CC3)CC2)ccc1OCC1=C(c2cccc(-n3ncc(C(=O)O)c3C(F)(F)F)n2)CCC1`, the EC50 in test [3] (CHO-K1, 1 h) came out at 2.5 nM. Moreover, in test [1], the Emax was found to be 101%.

For the compound `O=C(Nc1ccc(S(=O)(=O)N2CCOCC2)cc1)c1cc(Cl)ccc1NS(=O)(=O)c1ccc(Cl)s1`, in test [3] (CHO-K1, 1 h), the EC50 stood at 870 nM. The Emax in test [1] amounted to 95%.

With `Cc1cc2c(c(-c3cccc(-n4ncc(C(=O)O)c4C(F)(F)F)n3)c1)C(Nc1ccc(C3CCN(C(=O)C4CC4)CC3)cc1C)CC2` (single isomer, unassigned; (-)) [listing 1 of 2 here], the half-maximal effective concentration (EC50) in test [3] is 24 nM.

As to `Cc1cc(C2CCN(C(=O)C3CC3)CC2)ccc1NC1CCc2cccc(-c3cccc(-n4ncc(C(=O)O)c4C(F)(F)F)n3)c21` (single isomer, unassigned; (-)), the maximal response (Emax) in test [1] was found to be 101%; in test [2] it was 97%.

For the compound `Cc1cc(C2CCN(C(=O)C3CC3)CC2)ccc1OC1CCc2cccc(-c3cccc(-n4ncc(C(=O)O)c4C(F)(F)F)n3)c21` (single isomer, unassigned; (+)), the Emax in test [1] stood at 102%; in test [2], 100%.

For the compound `Cc1cc(C2CCN(CC3CC3)CC2)ccc1OCc1ccsc1-c1cccc(-n2ncc(C(=O)O)c2C(F)(F)F)n1`, the concentration giving a half-maximal response (EC50) in test [3] (CHO-K1, 1 h) was 430 nM. Besides, the Emax in test [1] turned out to be 88%.

As to `CCc1cc(OCC2=C(c3cccc(-n4ncc(C(=O)O)c4C)n3)CCCC2C)ccc1C1CCN(C(=O)C2CC2)CC1` (stereo in doubt; (-)-24) [listing 1 of 2 here], the EC50 in test [3] is 3 nM.

Consider `Cc1cc(C2CCN(C(=O)C3CC3)CC2)ccc1NC1CCc2cccc(-c3cccc(-n4ncc(C(=O)O)c4C)n3)c21` (stereo in doubt; (-)-23), for which the figures for the Emax in test [1] and in test [2] were 102% and 82%, respectively.

For `CCc1cc(OCC2=C(c3cccc(-n4ncc(C(=O)O)c4C(F)(F)F)n3)CCCC2C)ccc1C1CCN(C(=O)C2CC2)CC1` (stereo in doubt; (-)-17), the Emax in test [1] was determined as 100%; in test [2], 63%.

For the compound `Cc1cc2c(c(-c3cccc(-n4ncc(C(=O)O)c4C(F)(F)F)n3)c1)C(Nc1ccc(C3CCN(C(=O)C4CC4)CC3)cc1C)CC2` (single isomer, unassigned; (-)) [listing 2 of 2 here], in test [1], the Emax was 99%.

Take `Cc1c(C(=O)O)cnn1-c1nc(-c2cccc(C(F)(F)F)c2)cs1`: in test [3] (CHO-K1, 1 h), the EC50 came out at 162 nM. The Emax in test [1] was 105%.

As to `Cc1cc2c(c(-c3cccc(-n4ncc(C(=O)O)c4C(F)(F)F)n3)c1)C(Nc1ccc(C3CCN(C(=O)C4CC4)CC3)cc1C)CC2` (single isomer, unassigned; (+)), the Emax in test [1] was determined as 101%; in test [2], 85%.

Turning to `Cc1cc(C2CCN(C(=O)C3CC3)CC2)ccc1OCc1ccsc1-c1cccc(-n2ncc(C(=O)O)c2C(F)(F)F)n1`, the EC50 in test [3] (CHO-K1, 1 h) came out at 4.5 nM. Besides, the Emax in test [1] was found to be 102%.

Regarding `CCc1cc(OCC2=C(c3cccc(-n4ncc(C(=O)O)c4C)n3)CCCC2C)ccc1C1CCN(C(=O)C2CC2)CC1` (stereo in doubt; (-)-24) [listing 2 of 2 here], the Emax in test [1] came out at 101%.

Regarding `Cc1cc(C2CCNCC2)ccc1OCc1ccsc1-c1cccc(-n2ncc(C(=O)O)c2C(F)(F)F)n1`, the EC50 in test [3] (CHO-K1, 1 h) is 4200 nM. For the same compound, the Emax in test [1] was found to be 73%.

As to `Cc1cc(C2CCN(C(=O)C3CC3)CC2)ccc1OC1CCc2cccc(-c3cccc(-n4ncc(C(=O)O)c4C(F)(F)F)n3)c21` (single isomer, unassigned; (-)) [listing 2 of 2 here], in test [1], the Emax turned out to be 100%.

`CCC(=O)N1CCC(c2ccc(OCc3ccsc3-c3cccc(-n4ncc(C(=O)O)c4C(F)(F)F)n3)cc2)CC1`: the EC50 in test [3] (CHO-K1, 1 h) came to 25 nM. In addition, the Emax in test [1] was 101%.
